According to ChEMBL document CHEMBL2424551, “Synthesis, in vitro evaluation and molecular modelling of naphthalimide analogue as anticancer agents” (2013):
The source made the active and inactive calls. No cut-off for these calls is given here.

Legend:
Type in all cases: functional
HCT-15 = assay: Growth inhibition of human HCT15 cells at 10 uM after 48 hrs by SRB assay; conditions: HCT-15, 48 h, read-out: GI
How it was run: (§1)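 Cells grown in RPMI 1640 with 5% FBS and 2 mM L-glutamine, plated at 5000–40,000 cells/well by doubling time and preincubated 24 h (37 °C, 5% CO2); a time-zero plate is TCA-fixed. Single dose added, then 48 h incubation. Fixed with cold TCA, stained with 0.4% SRB, dye solubilized in 10 mM Tris base, absorbance at 515 nm; percent growth vs time-zero and untreated control.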

NCI-H522 = assay: Growth inhibition of human NCI-H522 cells at 10 uM after 48 hrs by SRB assay; conditions: NCI-H522, 48 h, read-out: GI; how it was run: as §1
NCI-H322M = assay: Growth inhibition of human NCI-H322M cells at 10 uM after 48 hrs by SRB assay; conditions: read-out: GI; how it was run: as §1
NCI-H460 = assay: Growth inhibition of human NCI-H460 cells at 10 uM after 48 hrs by SRB assay; conditions: NCI-H460, 48 h, read-out: GI; how it was run: as §1
NCI-H226 = assay: Growth inhibition of human NCI-H226 cells at 10 uM after 48 hrs by SRB assay; conditions: NCI-H226, 48 h, read-out: GI; how it was run: as §1
NCI-H23 = assay: Growth inhibition of human NCI-H23 cells at 10 uM after 48 hrs by SRB assay; conditions: NCI-H23, 48 h, read-out: GI; how it was run: as §1
HOP-92 = assay: Growth inhibition of human HOP92 cells at 10 uM after 48 hrs by SRB assay; conditions: HOP-92, 48 h, read-out: GI; how it was run: as §1
HOP-62 = assay: Growth inhibition of human HOP62 cells at 10 uM after 48 hrs by SRB assay; conditions: HOP-62, 48 h, read-out: GI; how it was run: as §1
CCRF-CEM = assay: Growth inhibition of human CCRF-CEM cells at 10 uM after 48 hrs by SRB assay; conditions: read-out: GI; how it was run: as §1
HL-60(TB) = assay: Growth inhibition of human HL-60(TB) cells at 10 uM after 48 hrs by SRB assay; conditions: HL-60, 48 h, read-out: GI
How it was run: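 Single-concentration pass across the 60-line panel in RPMI 1640 with 5% FBS. Cells preincubated 24 h, then exposed 48 h at 37 °C, 5% CO2. Read by SRB staining with absorbance at 515 nm. Percent growth is taken relative to time-zero and untreated controls and reported as percent growth inhibition (GI %).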

K562 = assay: Growth inhibition of human K562 cells at 10 uM after 48 hrs by SRB assay; conditions: K562, 48 h, read-out: GI; how it was run: as §1
RPMI-8226 = assay: Growth inhibition of human RPMI8226 cells at 10 uM after 48 hrs by SRB assay; conditions: RPMI-8226, 48 h, read-out: GI; how it was run: as §1
MDA-MB-468 = assay: Growth inhibition of human MDA-MB-468 cells at 10 uM after 48 hrs by SRB assay; conditions: for inhibition of growth at 10 µM: MDA-MB-468, 48 h, read-out: GI; how it was run: as §1
BT-549 = assay: Growth inhibition of human BT549 cells at 10 uM after 48 hrs by SRB assay; conditions: BT-549, 48 h, read-out: GI; how it was run: as §1
T47D = assay: Growth inhibition of human T47D cells at 10 uM after 48 hrs by SRB assay; conditions: read-out: GI
How it was run: (§2)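 NCI 60-cell-line screen with a single 10 µM dose. Cells are grown in RPMI 1640 with 5% FBS and 2 mM L-glutamine, plated at 5000–40,000 cells/well according to doubling time, and preincubated 24 h at 37 °C, 5% CO2; time-zero plates are TCA-fixed at that point. Drug exposure is 48 h. Adherent cells are fixed with cold TCA, stained with 0.4% SRB in 1% acetic acid and read at 515 nm. Percent growth is calculated relative to time-zero and untreated controls and reported as GI%.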

MDA-MB-231 = assay: Growth inhibition of human MDA-MB-231 cells at 10 uM after 48 hrs by SRB assay; conditions: MDA-MB-231, 48 h, read-out: GI; how it was run: as §1
PC-3 = assay: Growth inhibition of human PC3 cells at 10 uM after 48 hrs by SRB assay; conditions: PC-3, 48 h, read-out: GI; how it was run: as §1
DU-145 = assay: Growth inhibition of human DU145 cells at 10 uM after 48 hrs by SRB assay; conditions: DU-145, 48 h, read-out: GI; how it was run: as §1
SN12C = assay: Growth inhibition of human SN12C cells at 10 uM after 48 hrs by SRB assay; conditions: read-out: GI; how it was run: as §2
ACHN = assay: Growth inhibition of human ACHN cells at 10 uM after 48 hrs by SRB assay; conditions: read-out: GI; how it was run: as §1
CAKI-1 = assay: Growth inhibition of human Caki1 cells at 10 uM after 48 hrs by SRB assay; conditions: CAKI-1, 48 h, read-out: GI; how it was run: as §1
786-0 = assay: Growth inhibition of human 786-0 cells at 10 uM after 48 hrs by SRB assay; conditions: 786-0, 48 h, read-out: GI; how it was run: as §1
SK-OV-3 = assay: Growth inhibition of human SKOV3 cells at 10 uM after 48 hrs by SRB assay; conditions: SK-OV-3, 48 h, read-out: GI; how it was run: as §2
[1] = Growth inhibition of human NCI-ADR-RES cells at 10 uM after 48 hrs by SRB assay; conditions: read-out: GI; how it was run: as §1
OVCAR-5 = assay: Growth inhibition of human OVCAR5 cells at 10 uM after 48 hrs by SRB assay; conditions: OVCAR-5, 48 h, read-out: GI; how it was run: as §1
UACC-62 = assay: Growth inhibition of human UACC62 cells at 10 uM after 48 hrs by SRB assay; conditions: UACC-62, 48 h, read-out: GI; how it was run: as §2
SK-MEL-5 = assay: Growth inhibition of human SK-MEL-5 cells at 10 uM after 48 hrs by SRB assay; conditions: SK-MEL-5, 48 h, read-out: GI; how it was run: as §1
MDA-MB-435 = assay: Growth inhibition of human MDA-MB-435 cells at 10 uM after 48 hrs by SRB assay; conditions: MDA-MB-435, 48 h, read-out: GI; how it was run: as §1
U-251 = assay: Growth inhibition of human U251 cells at 10 uM after 48 hrs by SRB assay; conditions: U-251, 48 h, read-out: GI; how it was run: as §2
SNB-75 = assay: Growth inhibition of human SNB75 cells at 10 uM after 48 hrs by SRB assay; conditions: SNB-75, 48 h, read-out: GI; how it was run: as §2
SF-295 = assay: Growth inhibition of human SF295 cells at 10 uM after 48 hrs by SRB assay; conditions: SF-295, 48 h, read-out: GI; how it was run: as §1
SW-620 = assay: Growth inhibition of human SW620 cells at 10 uM after 48 hrs by SRB assay; conditions: SW-620, 48 h, read-out: GI; how it was run: as §2
KM12 = assay: Growth inhibition of human KM12 cells at 10 uM after 48 hrs by SRB assay; conditions: KM12, 48 h, read-out: GI; how it was run: as §1
HCT-116 = assay: Growth inhibition of human HCT116 cells at 10 uM after 48 hrs by SRB assay; conditions: HCT-116, 48 h, read-out: GI; how it was run: as §1

| SMILES | inhibition of growth at 10 µM (HCT-15) | inhibition of growth at 10 µM (NCI-H522) | inhibition of growth at 10 µM (NCI-H322M) | inhibition of growth at 10 µM (NCI-H460) | inhibition of growth at 10 µM (NCI-H226) | inhibition of growth at 10 µM (NCI-H23) | inhibition of growth at 10 µM (HOP-92) | inhibition of growth at 10 µM (HOP-62) | inhibition of growth at 10 µM (CCRF-CEM) | inhibition of growth at 10 µM (HL-60(TB)) | inhibition of growth at 10 µM (K562) | inhibition of growth at 10 µM (RPMI-8226) | inhibition of growth at 10 µM (BT-549) | inhibition of growth at 10 µM (T47D) | inhibition of growth at 10 µM (MDA-MB-231) | inhibition of growth at 10 µM (PC-3) | inhibition of growth at 10 µM (DU-145) | inhibition of growth at 10 µM (SN12C) | inhibition of growth at 10 µM (ACHN) | inhibition of growth at 10 µM (CAKI-1) | other results |
| --- | --- | --- | --- | --- | --- | --- | --- | --- | --- | --- | --- | --- | --- | --- | --- | --- | --- | --- | --- | --- | --- |
| O=c1c2cccc3c(NCCO)ccc(c32)c2nc3ccccc3n12 | < 20% | < 20% | < 20% | 42.8% | < 20% | 22.2% | 40% | < 20% | < 20% | < 20% | < 20% | 28.6% | < 20% | 31.7% | < 20% | < 20% | < 20% | < 20% | < 20% | < 20% | inhibition of growth at 10 µM (MDA-MB-468): 81.1%; inhibition of growth at 10 µM (786-0): < 20%; inhibition of growth at 10 µM (SK-OV-3): < 20%; inhibition of growth at 10 µM [1]: < 20%; inhibition of growth at 10 µM (OVCAR-5): < 20%; inhibition of growth at 10 µM (UACC-62): 23.6%; inhibition of growth at 10 µM (SK-MEL-5): 20.2%; inhibition of growth at 10 µM (MDA-MB-435): < 20%; inhibition of growth at 10 µM (U-251): < 20%; inhibition of growth at 10 µM (SNB-75): < 20%; inhibition of growth at 10 µM (SF-295): < 20%; inhibition of growth at 10 µM (SW-620): < 20%; inhibition of growth at 10 µM (KM12): < 20%; inhibition of growth at 10 µM (HCT-116): < 20% |
| O=c1c2cccc3c(Nc4ccc(F)cc4)ccc(c32)c2nc3ccccc3n12 | 28.9% | < 20% | 32.2% | 22.1% | < 20% | < 20% | 46.8% | < 20% | < 20% | < 20% | < 20% | 42.6% | < 20% | 76.6% | 29.1% | 22.8% | < 20% | < 20% | < 20% | 20.1% | growth inhibition (GI) (MDA-MB-468): Active; inhibition of growth at 10 µM (786-0): < 20%; inhibition of growth at 10 µM (SK-OV-3): < 20%; inhibition of growth at 10 µM [1]: < 20%; inhibition of growth at 10 µM (OVCAR-5): < 20%; inhibition of growth at 10 µM (UACC-62): 32.2%; inhibition of growth at 10 µM (SK-MEL-5): 29.6%; inhibition of growth at 10 µM (MDA-MB-435): < 20%; inhibition of growth at 10 µM (U-251): < 20%; inhibition of growth at 10 µM (SNB-75): 29.2%; inhibition of growth at 10 µM (SF-295): < 20%; inhibition of growth at 10 µM (SW-620): < 20%; inhibition of growth at 10 µM (KM12): 25.6%; inhibition of growth at 10 µM (HCT-116): < 20% |
| O=c1c2cccc3c(N4CCCC4)ccc(c32)c2nc3ccccc3n12 | 21.4% | 28.9% | < 20% | 83.9% | 44.7% | 31.8% | 59.3% | 33.9% | 46.3% | 28% | 24% | 24.3% | 28.8% | 27.9% | 22.9% | 32.1% | 21.9% | 35.2% | 47.6% | 48.7% | inhibition of growth at 10 µM (MDA-MB-468): < 20%; inhibition of growth at 10 µM (786-0): < 20%; inhibition of growth at 10 µM (SK-OV-3): 20.9%; inhibition of growth at 10 µM [1]: < 20%; inhibition of growth at 10 µM (OVCAR-5): < 20%; inhibition of growth at 10 µM (UACC-62): 37.5%; inhibition of growth at 10 µM (SK-MEL-5): 35.5%; inhibition of growth at 10 µM (MDA-MB-435): < 20%; inhibition of growth at 10 µM (U-251): 35.3%; inhibition of growth at 10 µM (SNB-75): 27%; inhibition of growth at 10 µM (SF-295): 40.2%; inhibition of growth at 10 µM (SW-620): 40.5%; inhibition of growth at 10 µM (KM12): < 20%; inhibition of growth at 10 µM (HCT-116): 45.3% |
